Ecoli rRNA inh: inhibits bacterial ribosomal RNA function over humanized ribosomes; E. coli WT GFP vs humanized-ribosome RFP mutants, fluorescence, 24 h; stronger effect = lower value; DMSO median 0, no signal -100; GFP signal change (wild-type ribosome), % (test concentration not listed); 350,000 tested, 1.6% active;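 active means significant combined selectivity score with lowered wild-type GFP, culture density cut under 30%, mutant RFP and density less affected; inactive means any of these conditions unmet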
F508del corr: CFTR F508del correction in bronchial cells; activity (quench increase), % at 7.58 µM; AID 720511; CFBE cells, YFP halide quenching; stimulated with forskolin plus potentiator P3; % fluorescence drop versus neutral controls; 350,000 tested, 0.36% active;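 active means mean added fluorescence quench of at least 8% versus neutral control, with both replicates also reaching 8%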;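 further: cells transiently co-express mutant CFTR-F508del with the halide-sensitive YFP; corrector assay measuring rescue of mutant channel to the surface after 24 h compound exposure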
S100A4 inh HTS: blocks human S100A4 binding to myosin IIA peptide; inhibition, % at 10.7 µM; S100A4/TAMRA-MyoIIA peptide fluorescence polarization; P26447; 360,000 tested, 0.14% active;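 active means mean inhibition of at least 70% across replicates, with every replicate also reaching that level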
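incubation = readout 5 min after mixing, signal stable up to 60 min | system = S100A4 monomer protein | buffer or medium = HEPES pH 7.2 with CaCl2, KCl, NaCl, DTT, Triton | benchmarks = neutral control DMSO, positive control TFP | also added = fluorescent myosin IIA peptide, 5 nM | compound dosing = one concentration per compound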
ERAP1 inh: inhibitors of human ERAP1 aminopeptidase. Q9NZ08. AID 652197. 340,000 tested, 0.15% active. inhibition, % at 10.7 µM. recombinant ERAP1, Leu-AMC fluorescence, 60 min;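 active means mean replicate inhibition of at least 30%, or all replicates individually reaching that 30% level; inactive means mean below 30% and not every replicate reaching it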;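 further: 0% = neutral control wells and 100% = L-leucinethiol positive control wells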
SIRT5 block: blocks human SIRT5 desuccinylation of peptide; Purified SirT5, succinyl-peptide AMC, trypsin-coupled fluorescence; inhibition, % at 15 µM; 330,000 tested, 1.1% active; AID 652115; in the data active means inhibition above about 15%
Starred values were filed as active, the others as inactive; ? = inconclusive; / = not tested or not shown; ! = repeats disagree. This is a sample that favours compounds with a hit; in the whole collection about 3.1% have one here.

SMILES	Ecoli rRNA inh	F508del corr	S100A4 inh HTS	ERAP1 inh	SIRT5 block
CC(C)=CCOc1ccc2ccc(=O)oc2c1	5.3	-3.1	2.7	-1.1	-12.9
Cc1nn(Cc2ccc(C(=O)Nc3ccccc3F)cc2)c(C)c1Cl	-24.0*	-1.1	-4.6	12.1	-6.8
C[C@@H]1CCCCO[C@@H](CN(C)Cc2ccc(C(F)(F)F)cc2)[C@H](C)CN([C@H](C)CO)C(=O)c2cc(NS(=O)(=O)c3ccccc3)ccc2O1	-0.6	-2.2	17.1	-1.1	18.0*
CCC1CCCCN1CCCNC(=O)c1c(O)nc2ccccn2c1=O (stereo not given)	5.6	-1.0	-0.5	-7.9	31.9*
C[C@@H]1CCCCO[C@H](CN(C)S(=O)(=O)c2ccc(Cl)cc2)[C@H](C)CN([C@@H](C)CO)C(=O)c2cc(NS(=O)(=O)c3ccc(F)cc3)ccc2O1	0.3	-0.9	-3.8	6.4	22.1*
Cc1ccc(S(=O)(=O)N2CCC(C(=O)OCC(=O)N(C)Cc3ccccc3)CC2)cc1C	-13.1	-0.1	13.4	-1.5	20.4*
Cc1ccc(S(=O)(=O)Nc2ccc3c(c2)C(=O)N([C@@H](C)CO)C[C@@H](C)[C@@H](CN(C)Cc2ccc(Cl)c(Cl)c2)OCCCC[C@@H](C)O3)cc1	0.1	4.4	?	-2.9	17.4*
O=C(C[C@@H]1C=C[C@@H](NS(=O)(=O)c2ccc(F)cc2)[C@@H](CO)O1)NC1CCCCC1	2.6	3.6	9.1	1.0	-2.5
COc1ccc(NC(=O)CSc2nc3ccccc3c(=O)n2CCCN2CCC(C)CC2)c(OC)c1	-9.5	1.3	-26.3	5.4	-1.0
Cc1cc(NCc2ccccn2)n2ncc(-c3ccc(Cl)cc3)c2n1	16.2	0.4	-2.0	/	-1.9
CN(C)/C=C1\C(=O)ON=C1c1ccccc1	6.5	0.7	-11.7	11.3	0.4
O=C(Nc1cccc(S(=O)(=O)N2CCOCC2)c1)C1CC1	1.4	0.8	-6.2	1.9	23.0*
CO[C@H]1CN(C)C(=O)c2cc(NC(=O)C3CCCCC3)ccc2OC[C@@H](C)N(C)C[C@H]1C	0.9	0.0	-4.5	0.4	-2.7
CO[C@@H]1CN(C)C(=O)c2cc(NC(=O)NC3CCCC3)ccc2OC[C@H](C)N(CC2CC2)C[C@@H]1C	3.0	-0.1	6.8	-1.8	3.2
Cc1ccc(CNC(=O)CSCc2ccccc2)cc1	-7.1	-2.4	-4.4	1.5	-6.0
Cc1ccccc1Nc1ccc2nonc2c1[N+](=O)[O-]	8.4	0.8	3.9	-4.4	29.1*
COc1cccc(C(=O)NNC(=O)CCc2ccccc2)c1	-21.5*	-1.3	-2.1	2.8	-1.2
COc1ccc(CN(CCN2CCOCC2)C(=O)c2c(F)cccc2F)cc1OC	8.6	-1.6	3.0	-0.1	17.2*
C[C@H]1CN([C@@H](C)CO)C(=O)Cc2cc(NC(=O)NC3CCCCC3)ccc2O[C@@H]1CN(C)S(C)(=O)=O	0.9	1.4	-4.7	-0.6	2.6
CCCCOc1ccc(N=Nc2ccc(N)nc2N)cn1	-25.4*	0.0	-3.4	-0.5	-0.9
CCS(=O)(=O)N1CCCCN2[C@H](C1)[C@@H](c1ccc(-c3ccccc3)cc1)[C@@H]2CO	-1.6	0.8	7.9	-2.6	15.8*
O=C(Nc1ccccc1)N1C[C@@H]2[C@H](c3ccccc31)[C@@H](CO)N2C(=O)c1ccccn1	0.3	0.2	-1.1	5.0	-1.9
COc1cccc(-c2ccc([C@@H]3[C@H](CO)N4CCCCN(C(=O)c5ccc(F)cc5)C[C@@H]34)cc2)c1	-56.1	2.7	112.9*	2.2	5.7
CC1CN(S(=O)(=O)c2ccc(Cl)c(C(F)(F)F)c2)CC(C)O1 (stereo not given)	17.1	3.8	5.3	1.4	15.0*
COc1ccc2c3c([nH]c2c1)[C@@H](CO)N(C(=O)c1cccc(F)c1)CC31CCN(C(=O)CC2CC2)CC1	1.8	-3.9	-1.8	-1.7	9.1
SMILES	Ecoli rRNA inh	F508del corr	S100A4 inh HTS	ERAP1 inh	SIRT5 block
C[C@H](CO)N1C[C@H](C)[C@H](CN(C)S(=O)(=O)c2ccc(F)cc2)Oc2cc(C3=CCCC3)ccc2S1(=O)=O	0.4	-4.1	1.8	0.4	2.0
Cc1ccc(NC2=C(Cl)C(=O)OC2OC(=O)c2ccco2)cc1C (stereo not given)	/	/	4.7	-4.4	-0.1
O=C(Nc1ccc(C(F)(F)F)cc1)N1C[C@@H]2N[C@H](C1)C2c1ccc(-c2ccccc2)cc1 (stereo not given in full)	-55.5	-9.8	10.0	2.3	20.5*!
CCOC(=O)CNc1nc(Oc2ccc(=O)n(C)n2)nc(N(CC)CC)n1	-3.2	2.4	-0.9	-4.4	-3.2
COc1ccc(-c2cn3c(C)c(C(=O)Nc4cccc(C)n4)sc3n2)cc1	-29.5*	2.3	-2.0	-0.8	-2.1
C[C@@H]1CN([C@H](C)CO)C(=O)Cc2cc(NC(=O)Cn3cnnn3)ccc2O[C@H]1CN(C)Cc1ccc(C(=O)O)cc1	1.5	-1.6	1.8	0.7	9.0
C[C@H](CO)N1C[C@H](C)[C@@H](CN(C)Cc2ccccn2)Oc2ncc(Br)cc2C1=O	7.1	0.1	0.0	-2.8	25.0*!
Cc1ccc(S(=O)(=O)Nc2ccc3c(c2)CC(=O)N([C@@H](C)CO)C[C@@H](C)[C@@H](CN(C)Cc2ccc(Oc4ccccc4)cc2)O3)cc1	2.2	2.2	2.2	-0.8	18.1*
O=C(c1ccc2c(c1)OCO2)N1CC(=O)N2[C@H](CO)[C@@H](c3ccc(C#CCC4CCCC4)cc3)[C@H]2C1	-6.9	1.8	10.2	-3.8	15.5*
Cc1ccccc1S(=O)(=O)N1CCCCN2[C@@H](CO)[C@@H](c3ccc(-c4ccccc4)cc3)[C@@H]2C1	/	-2.2	-5.7	3.1	-0.7
COc1ccc(NC(=O)N(C)C[C@H]2OCCCC[C@@H](C)Oc3ccc(NC(=O)CCC(F)(F)F)cc3C(=O)N([C@@H](C)CO)C[C@H]2C)cc1	2.0	-1.9	-2.4	1.3	2.0
COc1cccc(NC(C)(C)c2nnnn2-c2c(C)cccc2C)c1	-24.2*	0.9	0.1	5.0	2.4
O=C(c1ccccc1)c1c(O)nc(-c2ccccc2)n(-c2ccccc2)c1=O	-24.9*	1.0	-3.7	-2.1	-6.5
COc1ccccc1/C=C/C(=O)Nc1nc(N)n(-c2ccccc2)n1	-25.4*	/	-2.8	1.0	4.3
CCCC#Cc1ccc([C@@H]2[C@@H](CO)N3C(=O)CN(C(=O)Nc4cc(F)ccc4F)C[C@H]23)cc1	0.3	/	/	/	/
CC(C)NC(=O)Nc1ccc2c(c1)C(=O)N([C@@H](C)CO)C[C@@H](C)[C@H](CN(C)C(=O)c1ccccc1)OCCCC[C@@H](C)O2	0.7	0.1	-14.3	-3.6	-3.4
OCCN(CC#CCn1c2ccccc2c2ccccc21)CCO	-29.0*	2.0	-2.9	0.9	-0.8

Screens from PubChem.
